Experimental data of several laboratories.
Protocols differ between the studies behind these lines.
Target: Acetylcholinesterase (ache, Electrophorus electricus, UniProt O42275)
Effect on: enzyme activity
Action: inhibitor
Technique: Ellman

Compound	IC50
Cc1ccc(Cn2cc(COc3ccc(-c4nnc(-c5ccccc5)o4)cc3)nn2)cc1	> 100 µM
CCOc1ccc(/C=C/C(=O)N2CCCC(NC(=O)OC(C)(C)C)C2)cc1OC (stereo not shown)	35.2 µM
O=C(O)C(/C=C/c1c(Cl)cccc1Cl)=N\Nc1nc(-c2ccc(F)cc2)cs1	0.299 µM
CCN(CC)C(=O)Oc1ccc(CCC(=O)N2CCC(Cc3ccccc3)CC2)cc1OC	9.3 µM
Brc1ccc(Cn2cc(COc3ccc(-c4nnc(-c5ccccc5)o4)cc3)nn2)cc1	> 100 µM
CCN(C)C(=O)Oc1ccc(CCC(=O)N2CCC(Cc3ccccc3)CC2)cc1	6.1 µM
Cc1ccc(Cn2cc(COc3ccc(-c4nnc(-c5ccc(F)cc5)o4)cc3)nn2)cc1	> 100 µM
O=C(O)C(/C=C/c1ccc(Cl)cc1)=N\Nc1nc(-c2ccccc2)cs1	0.855 µM
COc1cccc(/C=C/C(=O)N2CCCC(NC(=O)OC(C)(C)C)C2)c1 (stereo not shown)	> 50 µM
Clc1ccc(Cn2cc(COc3ccc(-c4nnc(-c5ccccc5)o4)cc3)nn2)cc1	> 100 µM
CN(C)C(=O)Oc1ccc(/C=C/C(=O)NC2CCN(Cc3ccccc3)CC2)cc1	5.9 µM
CC(C)(C)OC(=O)NC1CCCN(C(=O)/C=C/c2cccc(Cl)c2)C1 (stereo not shown)	> 50 µM
COc1ccc(-c2nnc(-c3ccc(OCc4cn(Cc5ccc(F)cc5)nn4)cc3)o2)cc1	> 100 µM
Cc1ccc(/C=C/C(=O)N2CCCC(NC(=O)OC(C)(C)C)C2)cc1 (stereo not shown)	> 50 µM
CCN(C)C(=O)Oc1ccc(CCC(=O)N(CC)CC)cc1OC	19.5 µM
O=C(O)C(/C=C/c1c(Cl)cccc1Cl)=N\Nc1nc(-c2ccc(Cl)cc2)cs1	0.092 µM
CCN(C)C(=O)Oc1ccc(CCC(=O)N2CCC(CCCc3ccccc3)CC2)cc1OC	15.2 µM
O=[N+]([O-])c1ccc(-c2nnc(-c3ccc(OCc4cn(Cc5ccccc5)nn4)cc3)o2)cc1	> 100 µM
CC(C)(C)OC(=O)NC1CCCN(C(=O)/C=C/c2ccccc2Br)C1 (stereo not shown)	46.3 µM
O=[N+]([O-])c1ccc(-c2nnc(-c3ccc(OCc4cn(Cc5ccc(Br)cc5)nn4)cc3)o2)cc1	> 100 µM
COc1ccccc1/C=C/C(=O)N1CCCC(NC(=O)OC(C)(C)C)C1 (stereo not shown)	> 50 µM
COc1cc(CCC(=O)N2CCC(Cc3ccccc3)CC2)ccc1OC(=O)N(C)C	8.6 µM
Fc1ccc(-c2nnc(-c3ccc(OCc4cn(Cc5ccc(Br)cc5)nn4)cc3)o2)cc1	> 100 µM
CCOc1ccc(/C=C/C(=O)N2CCCC(NC(=O)OC(C)(C)C)C2)cc1 (stereo not shown)	> 50 µM
CCN(C)C(=O)Oc1ccc(CCC(=O)N2CCN(Cc3ccccc3)CC2)cc1	7.8 µM
